Bioassay records as filed in PubChem BioAssay.
Vif imaging: inhibitors of HIV Vif; HEK293T cells, Vif self-association by quenched fluorescence, imaging, 24 h; inhibition, % at 7.49 µM; hit rate 0.35% among 340,000; AID 602346; in the data active = inhibition above about 50%, passing the limit was not always enough
V-ATPase pHluor: alters yeast V-ATPase proton transport. S. cerevisiae, pHLuorin cytosolic pH fluorescence. response, % at 10 µM. hit rate 0.37% among 350,000; in the data active = response mostly above about 7.3%, no sharp cut-off; inactive = mostly below about 5.4%; also: actives read high
CaV13 FRET inh: Primary screen for inhibitors of IQ motif and Ca2+-dependent inactivation inhibitor domain binding in CACNA1D, Förster resonance energy transfer in living cells, …. hit rate 0.098% among 340,000. HEK cells, CFP/YFP FRET ICDI-IQ, plate reader, 10 min; percent FRET-ratio fall versus neutral wells. inhibition, % at 12.3 µM;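 active = mean replicate inhibition of at least 30% and at least 1% of replicates passing that level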
SR-BI DiI inh: blocks mouse SR-BI lipid uptake from DiI-HDL. ldlA[mSR-BI] CHO cells, DiI-HDL uptake fluorescence, 3 h. inhibition, % at 12.5 µM. Q61009. AID 488896. hit rate 0.96% among 320,000;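 active = mean replicate inhibition of at least 70% and a set share of replicates each scoring 70 or more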
Target sequence (Q61009 whole entry, looked up): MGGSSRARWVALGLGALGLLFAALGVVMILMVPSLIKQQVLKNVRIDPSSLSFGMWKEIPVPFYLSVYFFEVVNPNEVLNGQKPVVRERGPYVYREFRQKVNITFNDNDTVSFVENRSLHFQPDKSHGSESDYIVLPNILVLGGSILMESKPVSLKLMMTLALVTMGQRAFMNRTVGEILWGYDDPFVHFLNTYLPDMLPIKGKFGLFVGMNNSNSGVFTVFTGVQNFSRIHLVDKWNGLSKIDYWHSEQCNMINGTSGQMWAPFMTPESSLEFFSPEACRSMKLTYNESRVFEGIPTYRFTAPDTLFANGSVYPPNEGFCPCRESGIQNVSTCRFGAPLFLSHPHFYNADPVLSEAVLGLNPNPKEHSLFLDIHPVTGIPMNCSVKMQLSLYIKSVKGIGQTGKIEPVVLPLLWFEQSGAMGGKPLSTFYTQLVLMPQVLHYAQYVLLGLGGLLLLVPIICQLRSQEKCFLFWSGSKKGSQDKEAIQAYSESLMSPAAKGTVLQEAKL
SR-BI DiI-HDL act: enhances SR-BI lipid uptake from DiI-HDL; CHO ldlA[mSR-BI] cells, DiI-HDL uptake fluorescence, 3 h; 100 = double the neutral-control signal; hit rate 0.096% among 320,000; activation, % at 12.5 µM;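 active = mean replicate activation of at least 60% and every replicate at or above 60%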
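System: CHO ldlA[mSR-BI] cells / Medium: HEPES-buffered (25 mM, pH 7.4) F12 plus 0.5% BSA / Probe or stimulus: labelled HDL, 10 µg/mL / Doses: single compound concentration, delivered by pin transfer / Schedule: 3 h, 37 °C / Measured by: DiI fluorescence, bottom read / Measure: cell-associated DiI fluorescence as measure of HDL uptake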
NTR1 agonist: agonists of human neurotensin receptor NTR1; NTR1-U2OS beta-arrestin-GFP spot imaging, agonist mode; activation, % at 20 µM; hit rate 0.17% among 330,000;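 active = activation at or above 40% of the spot to cytoplasm intensity ratio, with at least 20 cells analyzed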
Hits are given with their value; . = inactive; / = not tested or not shown; + = active, no number. Shown are actives, neighbours in structure and some others; about 1.7% of the full set was active somewhere.

SMILES	Vif imaging	V-ATPase pHluor	CaV13 FRET inh	SR-BI DiI inh	SR-BI DiI-HDL act	NTR1 agonist
NC(=O)c1c(N)[nH]c(C(=O)c2ccccc2)c1-c1ccncc1	/	/	.	/	/	/
COc1ccc(CCN=C(N)NS(=O)(=O)c2ccc(OC)cc2)cc1	.	.	.	.	.	.
Cc1cc(C)c(C(=O)COC(=O)c2ccc(NC(=O)CC#N)cc2)cc1C	.	.	.	75.2	.	.
C=CCOc1cccc(C(=O)/C=C2/C(=O)Nc3ccccc32)c1	.	.	.	.	.	65.6
COC(=O)c1cc2c(c3c4cc(F)ccc4n(S(=O)(=O)c4ccccc4)c13)C(=O)N(Cc1ccccc1)C2	/	/	.	/	/	/
O=C(NN=Cc1ccc(OC(F)F)cc1)c1ccc(NS(=O)(=O)c2cccs2)cc1	.	.	.	.	.	.
Cc1cccc(NC(=O)c2c(-c3ccccc3)noc2C)n1	.	.	.	.	.	.
COc1ccc(C(C#N)N2N=C(C)CC2c2ccccc2)cc1OC (stereo not given)	54	.	.	.	.	.
O=S(=O)(c1ccccc1)N(c1ccccc1)S(=O)(=O)c1ccccc1	.	.	.	.	.	/
COc1cccc(NC(=O)c2ccc3c(c2)N(C)CCS3)c1	.	.	.	91	.	.
Cc1cc2oc(=O)cc(-c3ccccc3)c2c(C)c1-c1ccc(CO)cc1	.	.	.	74.5	.	.
COc1cc(OC)c(OC)cc1CNc1cc(C)ccc1OC	.	.	.	72	.	.
CCOc1cccc(NC(=O)C2CC(=O)N(C)C(=Nc3cccc(F)c3)S2)c1 (stereo not given)	.	.	.	73	.	.
COc1ccc(NC(=O)c2cc(C)cc(C)c2)cc1[N+](=O)[O-]	.	.	.	80	.	.
O=C(O)CSc1nnc2c(n1)[nH]c1ccccc12	.	.	.	.	.	.
COc1cc(CNCc2ccccc2)cc(Cl)c1OC	.	.	.	/	/	.
Cc1ccc(O)c(NC(=O)/C=C/C(=O)O)c1	.	.	.	.	.	.
OC(c1ccc(CN2CCCCC2)cc1)c1ncc(-c2ccccc2)[nH]1 (stereo not given)	.	/	.	/	/	/
CCCCNc1nnc(CCn2nc(C)c(Br)c2C)s1	.	.	.	.	.	.
Cc1sc(NC(=O)C2C3C=CC(C3)C2C(=O)O)c(C(N)=O)c1-c1ccc(C(C)C)cc1 (stereo not given)	.	.	.	.	.	.
CC(OC(=O)COc1ccccc1[N+](=O)[O-])C(=O)Nc1ccc(N2CCOCC2)cc1 (stereo not given)	.	.	.	.	.	.
O=C(CC(=O)c1cc(Cl)ccc1O)c1ccccc1	.	.	.	.	.	.
CCOc1cc(CNC(C)C)c(Cl)cc1OCC(=O)NCCc1ccccc1	.	.	/	77.5	.	.
CCOc1cc(OCC)cc(C(=O)NCc2ccco2)c1	.	.	.	.	.	.
COc1ccc(CN2CCc3ccc(NC(=O)CCc4ccccc4OC)cc3C2)c(O)c1	.	.	.	72	.	.
SMILES	Vif imaging	V-ATPase pHluor	CaV13 FRET inh	SR-BI DiI inh	SR-BI DiI-HDL act	NTR1 agonist
CC1CCC(NC(=O)C2CCC(CNS(=O)(=O)c3ccc4c(c3)C(C)(C)C(=O)N4C)CC2)CC1 (stereo not given)	.	/	.	/	/	/
CN(C)/C=C(/C#N)C(=O)c1cccc(Oc2ccc(C(C)(C)C)cc2)c1	.	.	.	71.3	.	.
COc1ccccc1C(=O)COC(=O)c1cc([N+](=O)[O-])ccc1N1CCOCC1	.	.	.	85	.	.
CCc1ccc(NCCC(=O)c2ccc(Br)cc2)cc1	.	15	.	.	.	.
CN(CC(=O)Nc1cccc(F)c1)C(=O)/C=C/c1cn(Cc2ccccc2)nc1-c1cccnc1	.	.	.	.	.	.
COc1cc(C(=O)Nc2ccc(NC(=O)c3ccccc3)nc2)cc(OC)c1OC	.	.	.	.	.	.
COc1ccc(CN2C[C@]3(CO)O[C@@H](CO)C[C@@H]3S2(=O)=O)cc1	.	.	.	.	.	.
O=C(c1ccccc1)c1cc(Cl)ccc1N1C(=O)C=CC1=O	.	12.5	.	.	.	/
O=C(COc1cccc(Cl)c1)Nc1nc(-c2ccc(S(=O)(=O)N3CCOCC3)cc2)cs1	.	.	.	87.5	.	/
Fc1ccc(/C=N/c2c(-c3ccc(F)cc3)nc3n2CCS3)cc1	.	.	.	77	.	.
CNc1nc(N)c([N+](=O)[O-])c(NC2CCCCC2)n1	.	.	.	.	.	.
Cc1cccn2c(=O)c(/C=C(\C#N)C(N)=O)c(N3CCN(c4ccccc4)CC3)nc12	.	.	.	.	.	.
CCCCCCCCN1C(=O)[C@H](CC(=O)N2CCN(C(=O)C3CC3)CC2)C[C@@]2(C(=O)OC)CCCCC=C12	/	/	.	/	/	/
O=C1C=CC(=O)N1c1ccc2c(c1)Cc1cc(F)ccc1-2	.	17	.	.	.	/
O=C(NC(=S)NNC(=O)c1ccccc1O)c1cccc([N+](=O)[O-])c1	.	.	.	109	.	.
COc1ccc(-c2cc(-c3cccs3)c(C#N)c(SCC(=O)NCc3ccco3)n2)cc1	51.5	.	/	.	.	.
Cc1cc(C)nc(NN=CC2=C(N3CCOCC3)/C(=C/c3ccc(Cl)cc3)CC2)n1	.	.	.	75.6	.	/
CC(C)(C)C(=O)/C=c1\[nH]c(=O)/c(=C\c2ccc(F)cc2)s1	.	.	/	.	.	.
CCc1cc(=O)oc2cc3occ(C)c3cc12	.	.	.	.	.	.
COc1ccc(NC(=O)C(CC(C)C)NC(=O)C2CCCCC2)c(OC)c1 (stereo not given)	.	.	.	82	.	.
CC(C)N1CCc2c(sc(NC(=O)c3cc4cc([N+](=O)[O-])ccc4s3)c2C(N)=O)C1	80	.	.	.	.	.
COCCCNC(=O)Cn1c(=O)n(Cc2ccc(C(=O)NCCc3ccc(OC)c(OC)c3)cc2)c(=O)c2ccccc21	.	.	.	88.3	.	.
COc1ccc(NS(=O)(=O)c2ccc(C)c(C(=O)O)c2)cc1	.	.	.	.	.	.
Nc1c(C(=O)CSc2nnnn2-c2ccccc2)c(=O)[nH]c(=O)n1C1CC1	.	.	.	.	.	.
COc1cc(CNC(C)(C)CO)cc(Br)c1OCc1ccccc1	55.8	.	.	.	.	.
O=[N+]([O-])c1cc(S(=O)(=O)Nc2ccc(Cl)cc2)ccc1N/N=C/c1ccncc1	67.4	.	.	72.2	.	.
COc1cc2[nH]c(=O)n(CCCC(=O)NC3CCCCC3)c(=O)c2cc1OC	55	.	/	.	.	.
COc1ccc(OC)c(C2C3=C(COC3=O)Nc3cc4c(cc32)OCO4)c1 (stereo not given)	72	.	.	.	.	.
